ChEMBL document CHEMBL3414483, “New heterocyclic hybrids of pyrazole and its bioisosteres: design, synthesis and biological evaluation as dual acting antimalarial-antileishmanial agents” (Eur J Med Chem, 2015)
In brackets after ≈: the same amount, converted by molar mass. Activity calls are given as the source filed them. The calls are words filed in the database; no cut-off is given here.

Key:
Leishmania aethiopica [1] = experiment: Antileishmanial activity against promastigote stage of Leishmania aethiopica after 24 hrs by alamar blue staining-based […]; assay type: functional, organism-based
How it was run: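 L. aethiopica promastigotes, 3 × 10^6 per well, given compounds from DMSO stocks in three-fold dilutions at 10 to 0.04 µg/ml (final DMSO ≤0.1%), in duplicate, at room temperature (21 ± 1 °C). Alamar blue (resazurin) was added after 24 h and absorbance read 48 h later at 540 and 630 nm. Negative control was parasites, medium and DMSO.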

Leishmania aethiopica [2] = experiment: Antileishmanial activity against amastigote stage of Leishmania aethiopica after 72 hrs by resazurin staining-based fluorescence assay; assay type: functional, organism-based
How it was run: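 Axenic L. aethiopica amastigotes (50 µl of 2 × 10^7 cells/ml) exposed to serial dilutions at final 0.04–10 µg/ml for 72 h at 31 °C, humidified, 5% CO₂. Resazurin was added at 68 h and fluorescence read at 72 h (ex 530/em 590 nm). EC50 from sigmoidal dose–response fits, mean ± SD of triplicate experiments run in duplicate. Controls were medium alone and 1% DMSO.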

Plasmodium berghei [3] = experiment: Antimalarial activity against Plasmodium berghei str. ANKA infected in Swiss albino mouse assessed as parasitemia at 0.048 mmol/kg/day, po qd […] by microscopic analysis relative to control; assay type: functional
How it was run: (§1)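 Four-day suppressive test. Mice were infected iv on day 0 with 0.2 ml of 2 × 10^7 P. berghei ANKA-parasitized erythrocytes from a donor mouse, diluted in saline. From 2 h post-infection they were dosed orally at 0.048 mmol/kg/day for days 0–3, five mice per group. The vehicle was 7% Tween and 3% ethanol in water. On day 4, Giemsa smears were scored over 5 fields of about 100 RBC each. Suppression was calculated relative to the vehicle group, taken as 100%.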

Plasmodium berghei [4] = experiment: Antimalarial activity against Plasmodium berghei str. ANKA infected in Swiss albino mouse assessed as supression of parasitemia at 0.048 mmol/kg/day, po qd for 3 days by microscopic analysis relative to control; assay type: functional; how it was run: as §1
Plasmodium berghei [5] = experiment: Antimalarial activity against Plasmodium berghei str. ANKA infected in Swiss albino mouse assessed as survival at 0.048 mmol/kg/day, po qd for 3 days by microscopic analysis relative to control; assay type: functional
How it was run: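 P. berghei ANKA infected mice, 4-day suppressive test. Day 0: 0.2 ml of 2 x 10^7 parasitized erythrocytes given i.v. (donor blood, 20-30% parasitemia, diluted in saline). Oral dosing at 0.048 mmol/kg/day from 2 h post-infection, then days 1-3 at 24 h intervals. Vehicle 7% Tween, 3% ethanol in water. Five mice/group. Survival time recorded per mouse; mean compared with vehicle group.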

Plasmodium falciparum = experiment: Antiplasmodial activity against chloroquine-resistant Plasmodium falciparum RKL9 infected in human RBC assessed as effect on schizont maturation after 24 hrs by Geimsa staining-based assay; assay type: functional, organism-based; conditions: RKL9, 24 h
How it was run: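 P. falciparum RKL9 in continuous culture in human B(+) RBC, parasitemia adjusted to 1-1.5%, RPMI 1640 with 10% AB(+) serum. Two-fold serial dilutions, compounds in ethanol (final ≤0.5%), 24 h at 37 °C, duplicate wells. Schizonts per 100 asexual parasites counted on Giemsa smears; % schizont maturation inhibition = (1 − Nt/Nc) × 100.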

Mus musculus [6] = experiment: Toxicity in mouse assessed as change in weight at 25 to 300 mg/kg, po measured for 3 days; assay type: organism-based; parameters: dose 25-300 mg/kg, route oral; conditions: in vivo, 72 h
How it was run: (§2)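 Male mice (26-32 g), six per group, fasted overnight and weighed. Compounds given orally as suspension in 1% gum acacia at 25, 50, 100, 200 and 300 mg/kg/day; vehicle control at up to 1 ml/100 g. Mortality recorded after 24 h; weight and deaths followed over 3 days post-dosing.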

Mus musculus [7] = experiment: Toxicity in mouse assessed as death at 25 to 300 mg/kg, po measured for 3 days; assay type: organism-based; parameters: dose 25-300 mg/kg, route oral; conditions: in vivo, 72 h; how it was run: as §2
[8] = Toxicity in po dosed mouse; assay type: organism-based; conditions: in vivo; how it was run: as §2
Mus musculus [9] = experiment: Toxicity in mouse up to 100 mg/kg administered via parenteral route; assay type: organism-based; parameters: dose 100 mg/kg; conditions: in vivo
How it was run: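 Groups of six mice received intraperitoneal doses of 10, 25, 50, 75 and 100 mg/kg, with propylene glycol as the vehicle control.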

Structure (SMILES)	IC50 (Leishmania aethiopica [1]) [µg/mL]	IC50 (Leishmania aethiopica [2]) [µg/mL]	Activity (Plasmodium berghei [3]) [%]	Activity (Plasmodium berghei [4]) [%]	Survival (Plasmodium berghei [5]) [days]	IC50 (Plasmodium falciparum) [nM]	Activity (Mus musculus [6])	Activity (Mus musculus [7])	MTD [8] [mg/kg]	Activity (Mus musculus [9])	Activity (Plasmodium berghei [5])
CCCCCCCCCCCCCCCCOP(=O)([O-])OCC[N+](C)(C)C [MILTEFOSINE]	3.19 (≈ 7.83 µM)	0.3 (≈ 0.736 µM)	–	–	–	–	–	–	–	–	–
Cc1ccc(-n2cc(/C=N/N=C3/SCC(=O)N3c3ccccc3)c(-c3ccc([N+](=O)[O-])cc3)n2)cc1	0.0201 (≈ 0.0405 µM)	0.28 (≈ 0.564 µM)	3	96.51	16.62	40.2	Non-toxic	Non-toxic	300	Non-toxic	–
O=[N+]([O-])c1ccc(-c2nn(-c3ccc(Br)cc3)cc2/C=N/NC(=S)Nc2ccccc2)cc1	0.0214 (≈ 0.041 µM)	0.21 (≈ 0.403 µM)	5	94.19	14.84	38.4	Non-toxic	Non-toxic	300	Non-toxic	–
Cc1ccc(-c2nn(-c3ccc(Br)cc3)cc2C2CC(c3ccccc3)=NN2)cc1 (stereo not given)	2.01 (≈ 4.4 µM)	1.88 (≈ 4.11 µM)	28	67.44	7.88	–	–	–	–	–	–
Cc1ccc(-c2nn(-c3ccc(C)cc3)cc2C2CC(c3ccccc3)=NN2)cc1 (stereo not given)	2.84 (≈ 7.25 µM)	2.37 (≈ 6.04 µM)	30	65.12	7.62	–	–	–	–	–	–
O=C(/C=C/c1cn(-c2ccc(Br)cc2)nc1-c1ccc([N+](=O)[O-])cc1)c1ccccc1	1.08 (≈ 2.28 µM)	1.22 (≈ 2.57 µM)	3	96.51	16.22	38.8	Non-toxic	Non-toxic	300	Non-toxic	–
CCC(=O)N1N=C(c2ccccc2)CC1c1cn(-c2ccc(Br)cc2)nc1-c1ccc(C)cc1 (stereo not given)	2.04 (≈ 3.98 µM)	1.79 (≈ 3.49 µM)	42	51.16	6.86	–	–	–	–	–	–
Cc1ccc(-c2nn(-c3ccc(Br)cc3)cc2C=O)cc1	3.11 (≈ 9.12 µM)	1.82 (≈ 5.33 µM)	30	65.11	8.4	–	–	–	–	–	–
Cc1ccc(-c2nn(-c3ccc(Br)cc3)cc2/C=C/C(=O)c2ccccc2)cc1	1.03 (≈ 2.32 µM)	1.01 (≈ 2.28 µM)	22	74.42	11.8	–	–	–	–	–	–
CC(=O)N(C1=NN(C(C)=O)C(c2cn(-c3ccc(Br)cc3)nc2-c2ccc(C)cc2)S1)c1ccccc1 (stereo not given)	0.468 (≈ 0.815 µM)	0.74 (≈ 1.29 µM)	12	86.05	12.68	–	–	–	–	–	–
Cc1ccc(-c2nn(-c3ccc(Br)cc3)cc2/C=N/N=C2/SCC(=O)N2c2ccccc2)cc1	0.0341 (≈ 0.0643 µM)	0.32 (≈ 0.603 µM)	4	95.35	16.86	36.4	Non-toxic	Non-toxic	300	Non-toxic	–
Cc1ccc(-c2nn(-c3ccc(C)cc3)cc2C=O)cc1	4.06 (≈ 14.7 µM)	1.97 (≈ 7.13 µM)	33	61.62	8.62	–	–	–	–	–	–
Cc1ccc(-c2nn(-c3ccc(C)cc3)cc2/C=C/C(=O)c2ccccc2)cc1	4 (≈ 10.6 µM)	2.88 (≈ 7.61 µM)	26	69.77	11.6	–	–	–	–	–	–
Cc1ccc(-c2nn(-c3ccc(C)cc3)cc2C2CC(c3ccccc3)=NN2c2ccccc2)cc1 (stereo not given)	3.09 (≈ 6.59 µM)	1.78 (≈ 3.8 µM)	26	69.77	10.82	–	–	–	–	–	–
O=Cc1cn(-c2ccc(Br)cc2)nc1-c1ccc([N+](=O)[O-])cc1	4.84 (≈ 13 µM)	2.03 (≈ 5.45 µM)	35	59.3	8.71	–	–	–	–	–	–
Cc1ccc(-c2nn(-c3ccc(C)cc3)cc2/C=N/NC(=S)Nc2ccccc2)cc1	3.01 (≈ 7.08 µM)	2.26 (≈ 5.31 µM)	34	60.47	9.23	–	–	–	–	–	–

Structure (SMILES)	IC50 (Leishmania aethiopica [1]) [µg/mL]	IC50 (Leishmania aethiopica [2]) [µg/mL]	Activity (Plasmodium berghei [3]) [%]	Activity (Plasmodium berghei [4]) [%]	Survival (Plasmodium berghei [5]) [days]	IC50 (Plasmodium falciparum) [nM]	Activity (Mus musculus [6])	Activity (Mus musculus [7])	MTD [8] [mg/kg]	Activity (Mus musculus [9])	Activity (Plasmodium berghei [5])
Cc1ccc(-c2nn(-c3ccc(Br)cc3)cc2C2CC(c3ccccc3)=NN2c2ccccc2)cc1 (stereo not given)	2.91 (≈ 5.46 µM)	1.24 (≈ 2.32 µM)	22	74.42	10.64	–	–	–	–	–	–
Cc1ccc(-n2cc(/C=N/N=c3/scc(-c4ccc(Br)cc4)n3-c3ccccc3)c(-c3ccc([N+](=O)[O-])cc3)n2)cc1	3.11 (≈ 4.9 µM)	1.78 (≈ 2.8 µM)	22	74.42	12.12	–	–	–	–	–	–
Cc1ccc(-n2cc(C=O)c(-c3ccc([N+](=O)[O-])cc3)n2)cc1	3.64 (≈ 11.9 µM)	1.56 (≈ 5.08 µM)	32	62.79	7.28	–	–	–	–	–	–
CC(=O)N(C1=NN(C(C)=O)C(c2cn(-c3ccc(C)cc3)nc2-c2ccc(C)cc2)S1)c1ccccc1 (stereo not given)	0.862 (≈ 1.69 µM)	0.82 (≈ 1.61 µM)	14	83.72	12.22	–	–	–	–	–	–
CCC(=O)N1N=C(c2ccccc2)CC1c1cn(-c2ccc(Br)cc2)nc1-c1ccc([N+](=O)[O-])cc1 (stereo not given)	2.12 (≈ 3.9 µM)	1.83 (≈ 3.36 µM)	34	60.47	6.82	–	–	–	–	–	–
Cc1ccc(-c2nn(-c3ccc(Br)cc3)cc2/C=N/NC(=S)Nc2ccccc2)cc1	3.62 (≈ 7.39 µM)	2.41 (≈ 4.91 µM)	30	65.12	8.84	–	–	–	–	–	–
CC(=O)N1N=C(c2ccccc2)CC1c1cn(-c2ccc(C)cc2)nc1-c1ccc(C)cc1 (stereo not given)	3.05 (≈ 7.01 µM)	2.31 (≈ 5.32 µM)	18	79.07	10.08	–	–	–	–	–	–
CC(=O)N(C1=NN(C(C)=O)C(c2cn(-c3ccc(C)cc3)nc2-c2ccc([N+](=O)[O-])cc2)S1)c1ccccc1 (stereo not given)	0.846 (≈ 1.57 µM)	1.21 (≈ 2.24 µM)	18	79.07	10.4	–	–	–	–	–	–
Cc1ccc(-c2nn(-c3ccc(Br)cc3)cc2/C=N/N=c2/scc(-c3ccc(Br)cc3)n2-c2ccccc2)cc1	4.06 (≈ 6.07 µM)	2.21 (≈ 3.3 µM)	14	83.72	11.22	–	–	–	–	–	–
O=[N+]([O-])c1ccc(-c2nn(-c3ccc(Br)cc3)cc2C2CC(c3ccccc3)=NN2c2ccccc2)cc1 (stereo not given)	3.85 (≈ 6.82 µM)	2.01 (≈ 3.56 µM)	32	62.79	9.84	–	–	–	–	–	–
CCC(=O)N1N=C(c2ccccc2)CC1c1cn(-c2ccc(C)cc2)nc1-c1ccc(C)cc1 (stereo not given)	1.6 (≈ 3.57 µM)	1.02 (≈ 2.27 µM)	38	55.81	8.84	–	–	–	–	–	–
O=[N+]([O-])c1ccc(-c2nn(-c3ccc(Br)cc3)cc2/C=N/N=c2/scc(-c3ccc(Br)cc3)n2-c2ccccc2)cc1	2.9 (≈ 4.14 µM)	1.07 (≈ 1.53 µM)	28	67.44	12.26	–	–	–	–	–	–
CC(=O)N1N=C(c2ccccc2)CC1c1cn(-c2ccc(Br)cc2)nc1-c1ccc([N+](=O)[O-])cc1 (stereo not given)	1.09 (≈ 2.05 µM)	0.89 (≈ 1.68 µM)	26	69.77	6.62	–	–	–	–	–	–
CCN(CC)CCCC(C)Nc1ccnc2cc(Cl)ccc12.O=P(O)(O)O.O=P(O)(O)O (stereo not given) [CHLOROQUINE PHOSPHATE]	–	–	0	100	–	–	–	–	–	–	Active
Cc1ccc(-c2nn(-c3ccc(C)cc3)cc2/C=N/N=C2/SCC(=O)N2c2ccccc2)cc1	0.882 (≈ 1.89 µM)	0.58 (≈ 1.25 µM)	10	88.37	10.64	–	–	–	–	–	–
